The values below come from PubChem BioAssay.

Test [1] in a line: inhibitors of TNFa-induced NFkB p65 translocation, primary screen, imaging, HUVEC, MLSMR starter and 10KST1 sets (AID 438;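 active means inhibition above 20% together with a positive visual image hit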;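 further: compound added about 3h40 before a 20 min TNFalpha stimulation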;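 on inhibition: signal is the nuclear over cytoplasmic p65 intensity ratio per well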). Particulars: HUVEC TNFa-induced p65 nuclear translocation; cell count: measured here: nuclei count (cytotoxicity indicator), at 2.08 µM; inhibition: at 2 µM, stronger effect = higher value, 0% TNFa-plus-vehicle, 100% no-TNFa wells.
Test [2] in a line: reduction of polyQ htt aggregates in cells – imaging, exon1htt(103Q)mCFP cells, high-content imaging, primary screen (AID 483;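 active means visual image review flags a hit and inhibition of aggregation exceeds 20%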;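 further: compound exposure lasted 3 days before fixation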;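 on nuclei count: percent of the per-plate median nuclei count of sample wells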). To be noted: exon1htt(103Q)mCFP cell line, aggregate imaging, at 2 µM; inhibition of aggregation: stronger effect = higher value; nuclei count: measured here: cell count, toxicity.
A short description of test [3]: endothelial E-selectin expression blockers – imaging, HUVEC, immunofluorescence, MLSMR starter and 10KST1 sets, primary screen (AID 487;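 active means visually confirmed hit in the image check and inhibition above 20%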;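 on inhibition: signal is fraction of cell area covered by stained E-selectin grains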;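 on nuclei count: 100% = median nuclei count of all wells on the same plate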). Particulars: HUVEC TNFalpha-induced E-selectin immunofluorescence imaging, at 2 µM; inhibition: stronger effect = higher value; nuclei count: measured here: cell number, toxicity.
Test [4] has as its target Voltage-gated potassium channel subunit beta-2 (Rattus norvegicus) (UniProt P62483). Kind of test: inhibitors of rat Kvbeta2 reductase activity – biochemical, NADPH fluorescence, primary screen (AID 622;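 active means fluorescence slope higher than the sample average by over 3 SD, cut at about -0.22 in these data, passing the limit was not always enough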;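 further: slope of raw intensity against log time taken from 70 to 1610 s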). Particulars: recombinant KvBeta, 4-cyanobenzaldehyde reduction, at 10 µM, stronger effect = higher value.
For test [5] the target is unchanged. Kind of test: enhancers of rat Kvbeta2 NADPH turnover – biochemical, NADPH fluorescence, primary screen (AID 623;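 active means NADPH fluorescence slope more negative than the mean of all samples by about 3 SD, 99.7% confidence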;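 further: fluorescence intensity change per second fitted from 20 to 320 s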). To be noted: Recombinant KvBeta, NADPH fluorescence decrease slope, 10 min; at 10 µM; stronger effect = lower value.
Test [6] addresses Muscarinic acetylcholine receptor M4 (Homo sapiens) (UniProt P08173). In words: M4-linked GIRK flux change, two-sided – cell-based, HEK293 M4/GIRK, thallium flux, BTC-AM, M4 allosteric agonist project, primary screen (AID 625).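 Further: thallium influx through GIRK channels coupled to M4 in HEK293 cells with BTC-AM dye.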 Particulars: at 10 µM, actives lie on both sides. The method, boiled down:
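assay system = HEK293 cells with M4 receptor and GIRK channels | medium = pH 7.3 thallium assay buffer | doses = 10 µM final, single point | timing = cells overnight at 37 °C, BTC-AM loading 1 h, reads 2 min total | signal = BTC-AM fluorescence, 1 Hz kinetic reads | read-out = post-addition slope, 15–24 s, of baseline-normalized fluorescence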

Test [7] in a line: blockers of RIG-like receptor reporter activation – cell-based, Sendai virus stimulus, luciferase, 10K MLSCN set, TLR/RLR signaling modifier project, primary screen (AID 602276;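 active means inhibition at or above 50% at 10 µM; inactive means inhibition below 50%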;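 further: firefly luciferase from ISG56 promoter only with Renilla not read in this screen; 0% = Sendai virus plus DMSO and 100% = medium plus DMSO without virus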). To be noted: HEK293 RL24 IRF3 luciferase reporter, at 10 µM, stronger effect = higher value.
Test [8] is described as follows: TLR3 IRF3 reporter activation blockers – cell-based, poly I:C stimulus, luciferase, 10K MLSCN set, primary screen (AID 602277;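 active means inhibition of the reporter signal at or above 50%; inactive means inhibition below 50%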). To be noted: HEK293-TLR3 RL24 IRF3 luciferase reporter, at 10 µM, stronger effect = higher value.

Calls of active or inactive are those of the source.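 How the source made its calls, unless noted: active means fluorescence slope after compound addition differing from the mean of all tested samples at 99.7% confidence, mostly higher but some lower; inactive means the rest.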

Voltage-gated potassium channel subunit beta-2 (Rattus norvegicus), sequence (P62483 whole entry, looked up): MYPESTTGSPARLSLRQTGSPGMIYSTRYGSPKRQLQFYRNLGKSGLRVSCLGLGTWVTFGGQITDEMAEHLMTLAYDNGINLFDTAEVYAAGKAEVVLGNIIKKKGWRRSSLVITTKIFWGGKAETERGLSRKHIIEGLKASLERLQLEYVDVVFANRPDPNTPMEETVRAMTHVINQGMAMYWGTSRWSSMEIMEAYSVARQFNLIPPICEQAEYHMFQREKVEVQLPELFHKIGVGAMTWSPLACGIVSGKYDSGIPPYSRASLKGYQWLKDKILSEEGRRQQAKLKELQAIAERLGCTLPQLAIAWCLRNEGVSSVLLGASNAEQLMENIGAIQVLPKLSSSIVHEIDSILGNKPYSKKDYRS
Muscarinic acetylcholine receptor M4 (Homo sapiens), sequence (P08173 whole entry, looked up): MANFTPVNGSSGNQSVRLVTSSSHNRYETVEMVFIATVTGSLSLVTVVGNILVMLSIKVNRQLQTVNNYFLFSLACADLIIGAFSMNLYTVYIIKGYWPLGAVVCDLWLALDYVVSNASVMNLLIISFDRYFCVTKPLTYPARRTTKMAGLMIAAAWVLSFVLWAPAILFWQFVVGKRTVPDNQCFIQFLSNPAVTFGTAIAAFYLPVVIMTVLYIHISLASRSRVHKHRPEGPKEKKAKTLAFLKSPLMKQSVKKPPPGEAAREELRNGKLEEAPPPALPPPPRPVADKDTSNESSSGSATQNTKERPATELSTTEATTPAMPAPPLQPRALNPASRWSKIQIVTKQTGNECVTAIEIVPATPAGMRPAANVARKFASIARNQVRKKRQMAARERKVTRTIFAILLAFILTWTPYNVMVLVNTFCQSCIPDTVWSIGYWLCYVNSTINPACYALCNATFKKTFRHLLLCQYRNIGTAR

Consider `c1coc(-c2nnc(-c3cccs3)o2)c1`, for which the cell count in test [1] came out at 497. In addition, the inhibition was -1.7% (inactive) in test [1], -7.2% (inactive) in test [3], -25.9% (inactive) in test [7] and -87.8% (inactive) in test [8]. Further, the inhibition of aggregation in test [2] was 13.3% (inactive). Moreover, the results for the nuclei count in test [2] and in test [3] were 75% and 115%, respectively. The fluorescence slope in test [4] was -0.51 (inactive); in test [6] it was 0.00586 (inactive). The NADPH fluorescence slope in test [5] was -6.6e-07 (inactive).

With `Cc1[nH]c(=O)[nH]c(=O)c1S(=O)(=O)N1CCN(c2cccc(Cl)c2)CC1`, the cell count in test [1] amounted to 799. The inhibition was 4.2% (inactive) in test [1], -160% (inactive) in test [3], -13.2% (inactive) in test [7] and -11.6% (inactive) in test [8]. For the same molecule, the inhibition of aggregation in test [2] is -23.7% (inactive). In addition, the nuclei count came to 104% in test [2] and 126% in test [3]. The fluorescence slope in test [4] was -0.567 (inactive); in test [6] it was 0.0059 (inactive). Besides, in test [5], the NADPH fluorescence slope is -1.8e-05 (inactive).

As to `COc1ccc(CN(C(=O)c2ccccc2OC)C2CCS(=O)(=O)C2)cc1` (stereo not drawn), the cell count in test [1] is 452. Further, the inhibition in test [1] is 2.2% (inactive); in test [3], 13.1% (inactive); in test [7] it was 14.2% (inactive); in test [8], 23.7% (inactive). Moreover, the inhibition of aggregation in test [2] was 23% (inactive). The nuclei count in test [2] worked out at 75%; in test [3], 109%. The figures for the fluorescence slope in test [4] and in test [6] were -0.58 (inactive) and 0.00303 (inactive), respectively. For the same molecule, the NADPH fluorescence slope in test [5] was -7.5e-05 (inactive).

With `CC(C)(C)n1nnnc1C(c1cccc(C#N)c1)N1CCC(Cc2ccccc2)CC1` (stereo not drawn), the cell count in test [1] was found to be 613. The inhibition in test [1] was -13.9% (inactive); in test [3] it was -8% (inactive); in test [7], 25.2% (inactive); in test [8], 36.8% (inactive). In test [2], the inhibition of aggregation is 30.1% (inactive). The figures for the nuclei count in test [2] and in test [3] were 81.1% and 128%, respectively. Besides, the fluorescence slope in test [4] was -0.571 (inactive); in test [6], 0.00477 (inactive). Further, the NADPH fluorescence slope in test [5] is -3.4e-05 (inactive).

As for `Cc1sc2nc(SCC(=O)NCc3ccco3)n(CCc3ccccc3)c(=O)c2c1C`, the cell count in test [1] came out at 589. Further, the inhibition in test [1] is -17.7% (inactive); in test [3], -45.3% (inactive); in test [7] it was 13.1% (inactive); in test [8], 0.6% (inactive). In test [2], the inhibition of aggregation is -11.6% (inactive). Further, the figures for the nuclei count in test [2] and in test [3] were 101% and 108%, respectively. For the same molecule, the fluorescence slope in test [4] was -0.394 (inactive); in test [6], 0.0086 (inactive). The NADPH fluorescence slope in test [5] was 5.5e-06 (inactive).

For `Cc1cccc(C(=O)N2CCN(C(=O)c3cccc(C)c3)C(C)C2)c1` (stereo not drawn), in test [1], the cell count was 394. Besides, the inhibition is -3.8% (inactive) in test [1], -31.8% (inactive) in test [3], -15.5% (inactive) in test [7] and -12% (inactive) in test [8]. Further, the inhibition of aggregation in test [2] was 3.6% (inactive). The nuclei count in test [2] came to 113%; in test [3], 114%. Also, the fluorescence slope in test [4] is -0.311 (inactive); in test [6], 0.00692 (inactive). Besides, in test [5], the NADPH fluorescence slope was 1.4e-05 (inactive).

`O=C(OCCCN1C(=O)c2ccccc2C1=O)c1ccco1`: the cell count in test [1] turned out to be 643. Also, the inhibition is -2.2% (inactive) in test [1], 33.4% (inactive) in test [3], -6.62% (inactive) in test [7] and -11.6% (inactive) in test [8]. In addition, the inhibition of aggregation in test [2] is 17.8% (inactive). The nuclei count in test [2] was determined as 96.8%; in test [3] it was 98.5%. Further, the fluorescence slope in test [4] is -0.482 (inactive); in test [6], 0.00571 (inactive). Also, the NADPH fluorescence slope in test [5] was 4.2e-05 (inactive).

As for `COc1ccc(CNc2nc3nc(C)cc(C)n3n2)cc1OC`, in test [1], the cell count is 646. Further, the inhibition in test [1] is -15.5% (inactive); in test [3], -5.7% (inactive); in test [7] it was 13.3% (inactive); in test [8], 12.9% (inactive). In addition, in test [2], the inhibition of aggregation was 39.5% (active). For the same molecule, the nuclei count was 107% in test [2] and 115% in test [3]. Besides, the fluorescence slope in test [4] is -0.422 (inactive); in test [6], 0.00355 (inactive). In test [5], the NADPH fluorescence slope is -0.000434 (inactive).
